Measured values as given in ChEMBL document CHEMBL1649256, “Comparison of assessment of oxygen consumption, Etest, and CLSI M38-A2 broth microdilution methods for evaluation of the susceptibility of Aspergillus fumigatus to posaconazole” (2009).
Converted amounts (≈) assume the structure as drawn.

Key:
Assay type in all cases: functional
Aspergillus fumigatus [1] = test: Antimicrobial activity against Aspergillus fumigatus isolate 47 by CLSI M38-A2 broth microdilution method
Aspergillus fumigatus [2] = test: Antimicrobial activity against Aspergillus fumigatus isolate 49 by CLSI M38-A2 broth microdilution method
Aspergillus fumigatus [3] = test: Antimicrobial activity against Aspergillus fumigatus isolate 41 by oxygen consumption method
Outline: (§1)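 Conidial suspension in RPMI 1640 broth, tested at two posaconazole levels (0.25 and 2 μg/ml). Agitated for 12 h at 37°C in a biological oxygen monitor. MIC derived from continuous monitoring and quantification of the available oxygen.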

Aspergillus fumigatus [4] = test: Antimicrobial activity against Aspergillus fumigatus isolate 10 after 24 hrs by Etest; conditions: isolate 10, 24 h
Outline: (§2)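 Posaconazole Etest strips placed on RPMI 1640 agar with 2% glucose, pH 7.0, and run per the strip maker's instructions. Incubation at 35°C, with the MIC read at 24 h and at 48 h.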

Aspergillus fumigatus [5] = test: Antimicrobial activity against Aspergillus fumigatus isolate 38 after 24 hrs by Etest; conditions: isolate 38, 24 h
Outline: (§3)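 Posaconazole Etest strips on RPMI 1640 agar with 2% glucose, pH 7.0, run per the strip maker's instructions. Incubated at 35°C. MIC read at 24 h and at 48 h, matching the time in each line.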

Aspergillus fumigatus [6] = test: Antimicrobial activity against Aspergillus fumigatus isolate 49 after 24 hrs by Etest; conditions: isolate 49, 24 h
Aspergillus fumigatus [7] = test: Antimicrobial activity against Aspergillus fumigatus isolate 48 after 24 hrs by Etest; conditions: isolate 48, 24 h
Aspergillus fumigatus [8] = test: Antimicrobial activity against Aspergillus fumigatus isolate 29 by oxygen consumption method
Outline: (§4)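 Conidial suspension in RPMI 1640 broth, 1.5 ml, with two drug concentrations (0.25 and 2 μg/ml). Tubes agitated 12 h at 37°C in a biological oxygen monitor. Available oxygen monitored continuously and quantified to assign the MIC.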

Aspergillus fumigatus [9] = test: Antimicrobial activity against Aspergillus fumigatus isolate 9 by CLSI M38-A2 broth microdilution method
Aspergillus fumigatus [10] = test: Antimicrobial activity against Aspergillus fumigatus isolate 5 by CLSI M38-A2 broth microdilution method
Aspergillus fumigatus [11] = test: Antimicrobial activity against Aspergillus fumigatus isolate 18 by oxygen consumption method
Outline: (§5)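 Conidial suspension in RPMI 1640 broth with posaconazole at 0.25 and 2 μg/ml. Tubes agitated 12 h at 37°C in a biological oxygen monitor. Available oxygen was monitored continuously, and the MIC was assigned from the oxygen quantification.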

Aspergillus fumigatus [12] = test: Antimicrobial activity against Aspergillus fumigatus isolate 22 by oxygen consumption method; outline: as §4
Aspergillus fumigatus [13] = test: Antimicrobial activity against Aspergillus fumigatus isolate 3 by oxygen consumption method; outline: as §4
Aspergillus fumigatus [14] = test: Antimicrobial activity against Aspergillus fumigatus isolate 46 by CLSI M38-A2 broth microdilution method
Aspergillus fumigatus [15] = test: Antimicrobial activity against Aspergillus fumigatus isolate 24 after 24 hrs by Etest; conditions: isolate 24, 24 h
Outline: (§6)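 Etest strips on RPMI 1640 agar with 2% glucose, pH 7.0, run per manufacturer's instructions. Incubated at 35°C; MIC read at 24 h.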

Aspergillus fumigatus [16] = test: Antimicrobial activity against Aspergillus fumigatus isolate 50 by CLSI M38-A2 broth microdilution method
Aspergillus fumigatus [17] = test: Antimicrobial activity against Aspergillus fumigatus isolate 23 after 24 hrs by Etest; conditions: isolate 23, 24 h; outline: as §6
Aspergillus fumigatus [18] = test: Antimicrobial activity against Aspergillus fumigatus isolate 21 by oxygen consumption method; outline: as §4
Aspergillus fumigatus [19] = test: Antimicrobial activity against Aspergillus fumigatus isolate 13 after 24 hrs by Etest; conditions: isolate 13, 24 h; outline: as §2
Aspergillus fumigatus [20] = test: Antimicrobial activity against Aspergillus fumigatus isolate 49 by oxygen consumption method
Aspergillus fumigatus [21] = test: Antimicrobial activity against Aspergillus fumigatus isolate 14 by CLSI M38-A2 broth microdilution method
Outline: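 Posaconazole broth microdilution follows CLSI M38-A2. The MIC is the lowest concentration with no visible growth at 48 h. Candida parapsilosis ATCC 22019 and Candida krusei ATCC 6258 were included as QC strains in every run.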

Aspergillus fumigatus [22] = test: Antimicrobial activity against Aspergillus fumigatus isolate 46 after 48 hrs by Etest; conditions: isolate 46, 48 h
Aspergillus fumigatus [23] = test: Antimicrobial activity against Aspergillus fumigatus isolate 34 by CLSI M38-A2 broth microdilution method
Outline: (§7)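 CLSI M38-A2 broth microdilution with posaconazole. MIC taken as the lowest concentration with no visible growth at 48 h. C. parapsilosis ATCC 22019 and C. krusei ATCC 6258 were included as QC strains in every run.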

Aspergillus fumigatus [24] = test: Antimicrobial activity against Aspergillus fumigatus isolate 18 after 48 hrs by Etest; conditions: isolate 18, 48 h; outline: as §2
Aspergillus fumigatus [25] = test: Antimicrobial activity against Aspergillus fumigatus isolate 37 after 24 hrs by Etest; conditions: isolate 37, 24 h; outline: as §3
Aspergillus fumigatus [26] = test: Antimicrobial activity against Aspergillus fumigatus isolate 37 after 48 hrs by Etest; conditions: isolate 37, 48 h; outline: as §3
Aspergillus fumigatus [27] = test: Antimicrobial activity against Aspergillus fumigatus isolate 22 after 48 hrs by Etest; conditions: isolate 22, 48 h
Outline: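 Etest strips on RPMI 1640 agar with 2% glucose, pH 7.0, run per manufacturer's instructions. Incubated at 35°C; MIC read at 48 h.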

Aspergillus fumigatus [28] = test: Antimicrobial activity against Aspergillus fumigatus isolate 40 by CLSI M38-A2 broth microdilution method; outline: as §7
Aspergillus fumigatus [29] = test: Antimicrobial activity against Aspergillus fumigatus isolate 50 after 24 hrs by Etest; conditions: isolate 50, 24 h
Aspergillus fumigatus [30] = test: Antimicrobial activity against Aspergillus fumigatus isolate 19 after 48 hrs by Etest; conditions: isolate 19, 48 h; outline: as §2
Aspergillus fumigatus [31] = test: Antimicrobial activity against Aspergillus fumigatus isolate 41 by CLSI M38-A2 broth microdilution method; outline: as §7
Aspergillus fumigatus [32] = test: Antimicrobial activity against Aspergillus fumigatus isolate 12 by oxygen consumption method; outline: as §5
Aspergillus fumigatus [33] = test: Antimicrobial activity against Aspergillus fumigatus isolate 12 after 24 hrs by Etest; conditions: isolate 12, 24 h; outline: as §2
Aspergillus fumigatus [34] = test: Antimicrobial activity against Aspergillus fumigatus isolate 44 after 48 hrs by Etest; conditions: isolate 44, 48 h
Aspergillus fumigatus [35] = test: Antimicrobial activity against Aspergillus fumigatus isolate 32 by CLSI M38-A2 broth microdilution method; outline: as §7
Aspergillus fumigatus [36] = test: Antimicrobial activity against Aspergillus fumigatus isolate 14 by oxygen consumption method; outline: as §5
Aspergillus fumigatus [37] = test: Antimicrobial activity against Aspergillus fumigatus isolate 20 after 24 hrs by Etest; conditions: isolate 20, 24 h; outline: as §2
Aspergillus fumigatus [38] = test: Antimicrobial activity against Aspergillus fumigatus isolate 12 after 48 hrs by Etest; conditions: isolate 12, 48 h; outline: as §2
Aspergillus fumigatus [39] = test: Antimicrobial activity against Aspergillus fumigatus isolate 28 by oxygen consumption method; outline: as §4
Aspergillus fumigatus [40] = test: Antimicrobial activity against Aspergillus fumigatus isolate 35 after 24 hrs by Etest; conditions: isolate 35, 24 h; outline: as §3
Aspergillus fumigatus [41] = test: Antimicrobial activity against Aspergillus fumigatus isolate 33 by oxygen consumption method; outline: as §1
Aspergillus fumigatus [42] = test: Antimicrobial activity against Aspergillus fumigatus isolate 19 after 24 hrs by Etest; conditions: isolate 19, 24 h; outline: as §2
Aspergillus fumigatus [43] = test: Antimicrobial activity against Aspergillus fumigatus isolate 32 after 48 hrs by Etest; conditions: isolate 32, 48 h; outline: as §3
Aspergillus fumigatus [44] = test: Antimicrobial activity against Aspergillus fumigatus isolate 27 by CLSI M38-A2 broth microdilution method
Outline: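 Reference broth microdilution per CLSI M38-A2. MIC read as absence of visible growth at 48 h. C. parapsilosis ATCC 22019 and C. krusei ATCC 6258 QC strains run in each test session.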

SMILES: CC[C@@H]([C@H](C)O)n1ncn(-c2ccc(N3CCN(c4ccc(OC[C@@H]5CO[C@@](Cn6cncn6)(c6ccc(F)cc6F)C5)cc4)CC3)cc2)c1=O [POSACONAZOLE]
- MIC (Aspergillus fumigatus [1]): 0.125 µg/mL (≈ 0.178 µM)
- MIC (Aspergillus fumigatus [2]): 0.125 µg/mL (≈ 0.178 µM)
- MIC (Aspergillus fumigatus [3]): ≤ 0.25 µg/mL
- MIC (Aspergillus fumigatus [4]): 0.125 µg/mL (≈ 0.178 µM)
- MIC (Aspergillus fumigatus [5]): 0.06 µg/mL (≈ 0.0856 µM)
- MIC (Aspergillus fumigatus [6]): 0.5 µg/mL (≈ 0.713 µM)
- MIC (Aspergillus fumigatus [7]): ≤ 0.03 µg/mL
- MIC (Aspergillus fumigatus [8]): ≤ 0.25 µg/mL
- MIC (Aspergillus fumigatus [9]): 0.25 µg/mL (≈ 0.357 µM)
- MIC (Aspergillus fumigatus [10]): 1 µg/mL (≈ 1.43 µM)
- MIC (Aspergillus fumigatus [11]): ≤ 0.25 µg/mL
- MIC (Aspergillus fumigatus [12]): ≤ 0.25 µg/mL
- MIC (Aspergillus fumigatus [13]): ≥ 0.5 µg/mL
- MIC (Aspergillus fumigatus [14]): 0.125 µg/mL (≈ 0.178 µM)
- MIC (Aspergillus fumigatus [15]): 0.125 µg/mL (≈ 0.178 µM)
- MIC (Aspergillus fumigatus [16]): 0.125 µg/mL (≈ 0.178 µM)
- MIC (Aspergillus fumigatus [17]): 0.25 µg/mL (≈ 0.357 µM)
- MIC (Aspergillus fumigatus [18]): ≤ 0.25 µg/mL
- MIC (Aspergillus fumigatus [19]): 0.25 µg/mL (≈ 0.357 µM)
- MIC (Aspergillus fumigatus [20]): ≥ 0.5 µg/mL
- MIC (Aspergillus fumigatus [21]): 0.125 µg/mL (≈ 0.178 µM)
- MIC (Aspergillus fumigatus [22]): 0.125 µg/mL (≈ 0.178 µM)
- MIC (Aspergillus fumigatus [23]): 0.125 µg/mL (≈ 0.178 µM)
- MIC (Aspergillus fumigatus [24]): 0.25 µg/mL (≈ 0.357 µM)
- MIC (Aspergillus fumigatus [25]): 0.05 µg/mL (≈ 0.0713 µM)
- MIC (Aspergillus fumigatus [26]): 0.125 µg/mL (≈ 0.178 µM)
- MIC (Aspergillus fumigatus [27]): 0.25 µg/mL (≈ 0.357 µM)
- MIC (Aspergillus fumigatus [28]): 0.125 µg/mL (≈ 0.178 µM)
- MIC (Aspergillus fumigatus [29]): 0.25 µg/mL (≈ 0.357 µM)
- MIC (Aspergillus fumigatus [30]): 0.25 µg/mL (≈ 0.357 µM)
- MIC (Aspergillus fumigatus [31]): 0.06 µg/mL (≈ 0.0856 µM)
- MIC (Aspergillus fumigatus [32]): ≤ 0.25 µg/mL
- MIC (Aspergillus fumigatus [33]): 0.25 µg/mL (≈ 0.357 µM)
- MIC (Aspergillus fumigatus [34]): 0.06 µg/mL (≈ 0.0856 µM)
- MIC (Aspergillus fumigatus [35]): 0.125 µg/mL (≈ 0.178 µM)
- MIC (Aspergillus fumigatus [36]): ≤ 0.25 µg/mL
- MIC (Aspergillus fumigatus [37]): 0.25 µg/mL (≈ 0.357 µM)
- MIC (Aspergillus fumigatus [38]): 0.5 µg/mL (≈ 0.713 µM)
- MIC (Aspergillus fumigatus [39]): ≤ 0.25 µg/mL
- MIC (Aspergillus fumigatus [40]): 0.25 µg/mL (≈ 0.357 µM)
- MIC (Aspergillus fumigatus [41]): ≥ 0.5 µg/mL
- MIC (Aspergillus fumigatus [42]): 0.125 µg/mL (≈ 0.178 µM)
- MIC (Aspergillus fumigatus [43]): 0.25 µg/mL (≈ 0.357 µM)
- MIC (Aspergillus fumigatus [44]): 0.125 µg/mL (≈ 0.178 µM)
